# Source: PubChem BioAssay AID651944 (The Scripps Research Institute Molecular Screening Center, 2012)
# Active and inactive are the calls of the source.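 Rule for the calls: active = IC50 at or below 10 µM; inactive = IC50 above 10 µM.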
# System: E. coli V66 + mutant T4 phage, OD growth
# Test: growth suppression of RecBCD+ V66 E. coli with mutant T4, dose response, counter-screen for AddAB inhibitor project, absorbance, round 2 (AID 651944)
# Outline: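 assay system = recBCD+ Escherichia coli strain V66 challenged with mutant T4 phage | schedule = compound preincubation 60 min, then phage 18 h, 37 °C | compound = 10-point threefold dilution series, top nominal 118.6 µM | benchmarks = high control ciprofloxacin, low control DMSO | signal = absorbance at 600 nm | replicates = triplicate | measure = IC50 from four-parameter curve fit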
row,SMILES,IC50
1,CCn1cc(C(=O)O)c(=O)c2cnc(N3CCN(C(=S)Nc4ccc(Cl)cc4)CC3)nc21,80.9 µM (inactive)
2,CCn1cc(C(=O)O)c(=O)c2cnc(N3CCN(C(=S)Nc4ccccc4OC)CC3)nc21,> 119 µM (inactive)
3,CCn1cc(C(=O)O)c(=O)c2cnc(N3CCN(C(=S)Nc4ccccc4F)CC3)nc21,> 119 µM (inactive)
4,CCn1cc(C(=O)O)c(=O)c2cnc(N3CCN(C(=S)Nc4cccc(C(F)(F)F)c4)CC3)nc21,77.8 µM (inactive)
5,CCn1cc(C(=O)O)c(=O)c2cnc(N3CCN(C(=S)NCc4ccccc4)CC3)nc21,> 119 µM (inactive)
6,CCn1cc(C(=O)O)c(=O)c2cnc(N3CCN(C(=S)NC(=O)c4cccc(C)c4)CC3)nc21,> 39.5 µM (inactive)
